Data taken from ChEMBL document CHEMBL5724801, “EUbOPEN Chemogenomics Library - Multiplex” (2024).
Values joined by “and” are separate entries in the source; they are usually repeats but may differ in a detail not shown here. Equal entries are not always repeated.

Tested on: HEK-293T
Assay: Multiplex assay against HEK293T
Type: toxicity, cell-based
Settings: human
In short: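 Live cells were stained at seeding with Hoechst33342, BioTracker Green Microtubule Cytoskeleton Dye, MitoTracker Red and Annexin V Alexa Fluor 680, then imaged on a CQ1 microscope at 37°C and 5% CO2 after compound addition. CellPathfinder machine-learning gating split cells into Hoechst high-intensity objects or normal cells. Normal cells were split into healthy, pyknosed or fragmented nuclei, and pyknosed cells into mitotic or apoptotic. Tubulin, mitochondrial-mass and membrane-permeability phenotypes are per cents of healthy-nucleus cells.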

[1] = 12 h, 1 µM, compound concentration 1 uM
[2] = 12 h, 10 µM, compound concentration 10 uM
[3] = 24 h, 1 µM, compound concentration 1 uM
[4] = 24 h, 10 µM, compound concentration 10 uM
[5] = 48 h, 1 µM, compound concentration 1 uM
[6] = 48 h, 10 µM, compound concentration 10 uM

Q: For `CCc1nn2c(C)cc(C)nc2c1Cc1ccc(-c2nnc(C3CCNCC3)o2)cc1`, which “Population Apoptotic (%)” value [1] is on record?
A: Its value is 35% and 51%.

Q: And the “Population Fragmented Nuclei (%)” value [1]?
A: The value was 9% and 7%.

Q: What about the “Population Healthy Nuclei (%)” value [1] of the same molecule?
A: The value was 80% and 78%.

Q: And the “Population Hoechst High Intensity Objects (%)” value [1]?
A: Its value is 7% and 5%.

Q: And the “Population Membrane Permeable-Phenotype (%)” value [1]?
A: The value was 0%.

Q: What about the “Population Mitochondria Different-Phenotype (%)” value [1] of the same molecule?
A: Its value is 54% and 62%.

Q: And the “Population Mitotic Cells (%)” value [1]?
A: Its value is 64% and 48%.

Q: And the “Population Normal (%)” value [1]?
A: The value was 92% and 94%.

Q: What about the “Population Pyknosed Nuclei (%)” value [1] of the same molecule?
A: Its value is 10% and 13%.

Q: What about the “Population Tubulin-Different-Phenotype (%)” value [1] of the same molecule?
A: The value was 37% and 19%.

Q: And the “Total Cell Count” value [1]?
A: The value was 401 and 395.

Q: What about the “Population Apoptotic (%)” value [2] of the same molecule?
A: Its value is 63% and 56%.

Q: What about the “Population Fragmented Nuclei (%)” value [2] of the same molecule?
A: The value was 6% and 4%.

Q: And the “Population Healthy Nuclei (%)” value [2]?
A: The value was 68% and 78%.

Q: What about the “Population Hoechst High Intensity Objects (%)” value [2] of the same molecule?
A: The value was 11% and 12%.

Q: What about the “Population Membrane Permeable-Phenotype (%)” value [2] of the same molecule?
A: Its value is 0%.

Q: What about the “Population Mitochondria Different-Phenotype (%)” value [2] of the same molecule?
A: The value was 85% and 86%.

Q: What about the “Population Mitotic Cells (%)” value [2] of the same molecule?
A: The value was 36% and 43%.

Q: What about the “Population Normal (%)” value [2] of the same molecule?
A: Its value is 88% and 87%.

Q: And the “Population Pyknosed Nuclei (%)” value [2]?
A: Its value is 25% and 17%.

Q: And the “Population Tubulin-Different-Phenotype (%)” value [2]?
A: The value was 65% and 48%.

Q: And the “Total Cell Count” value [2]?
A: Its value is 319 and 293.

Q: And the “Population Apoptotic (%)” value [3]?
A: The value was 44% and 34%.

Q: And the “Population Fragmented Nuclei (%)” value [3]?
A: Its value is 10% and 7%.

Q: And the “Population Healthy Nuclei (%)” value [3]?
A: The value was 76% and 78%.

Q: What about the “Population Hoechst High Intensity Objects (%)” value [3] of the same molecule?
A: The value was 4% and 5%.

Q: And the “Population Membrane Permeable-Phenotype (%)” value [3]?
A: The value was 0%.

Q: And the “Population Mitochondria Different-Phenotype (%)” value [3]?
A: Its value is 36% and 50%.

Q: And the “Population Mitotic Cells (%)” value [3]?
A: Its value is 55% and 65%.

Q: And the “Population Normal (%)” value [3]?
A: Its value is 95% and 94%.

Q: What about the “Population Pyknosed Nuclei (%)” value [3] of the same molecule?
A: Its value is 13%.

Q: What about the “Population Tubulin-Different-Phenotype (%)” value [3] of the same molecule?
A: Its value is 23% and 19%.

Q: What about the “Total Cell Count” value [3] of the same molecule?
A: Its value is 529 and 542.

Q: And the “Population Apoptotic (%)” value [4]?
A: The value was 69% and 41%.

Q: What about the “Population Fragmented Nuclei (%)” value [4] of the same molecule?
A: The value was 11% and 10%.

Q: And the “Population Healthy Nuclei (%)” value [4]?
A: The value was 72% and 77%.

Q: And the “Population Hoechst High Intensity Objects (%)” value [4]?
A: The value was 5% and 7%.

Q: And the “Population Membrane Permeable-Phenotype (%)” value [4]?
A: The value was 0%.

Q: And the “Population Mitochondria Different-Phenotype (%)” value [4]?
A: Its value is 73% and 78%.

Q: What about the “Population Mitotic Cells (%)” value [4] of the same molecule?
A: The value was 30% and 58%.

Q: What about the “Population Normal (%)” value [4] of the same molecule?
A: Its value is 94% and 92%.

Q: And the “Population Pyknosed Nuclei (%)” value [4]?
A: The value was 15% and 11%.

Q: And the “Population Tubulin-Different-Phenotype (%)” value [4]?
A: Its value is 50% and 45%.

Q: What about the “Total Cell Count” value [4] of the same molecule?
A: The value was 448 and 389.

Q: What about the “Population Apoptotic (%)” value [5] of the same molecule?
A: The value was 28% and 32%.

Q: And the “Population Fragmented Nuclei (%)” value [5]?
A: Its value is 12% and 11%.

Q: What about the “Population Healthy Nuclei (%)” value [5] of the same molecule?
A: Its value is 79% and 83%.

Q: And the “Population Hoechst High Intensity Objects (%)” value [5]?
A: Its value is 2% and 5%.

Q: What about the “Population Membrane Permeable-Phenotype (%)” value [5] of the same molecule?
A: The value was 0%.

Q: What about the “Population Mitochondria Different-Phenotype (%)” value [5] of the same molecule?
A: The value was 25% and 24%.

Q: What about the “Population Mitotic Cells (%)” value [5] of the same molecule?
A: Its value is 71% and 67%.

Q: What about the “Population Normal (%)” value [5] of the same molecule?
A: The value was 97% and 94%.

Q: What about the “Population Pyknosed Nuclei (%)” value [5] of the same molecule?
A: Its value is 8% and 5%.

Q: And the “Population Tubulin-Different-Phenotype (%)” value [5]?
A: Its value is 15% and 10%.

Q: What about the “Total Cell Count” value [5] of the same molecule?
A: Its value is 842 and 829.

Q: And the “Population Apoptotic (%)” value [6]?
A: Its value is 54% and 50%.

Q: And the “Population Fragmented Nuclei (%)” value [6]?
A: The value was 14% and 12%.

Q: And the “Population Healthy Nuclei (%)” value [6]?
A: Its value is 72% and 80%.

Q: What about the “Population Hoechst High Intensity Objects (%)” value [6] of the same molecule?
A: The value was 4% and 3%.

Q: And the “Population Membrane Permeable-Phenotype (%)” value [6]?
A: Its value is 0%.

Q: And the “Population Mitochondria Different-Phenotype (%)” value [6]?
A: Its value is 59% and 56%.

Q: And the “Population Mitotic Cells (%)” value [6]?
A: Its value is 45% and 50%.

Q: What about the “Population Normal (%)” value [6] of the same molecule?
A: The value was 95% and 96%.

Q: And the “Population Pyknosed Nuclei (%)” value [6]?
A: The value was 13% and 6%.

Q: What about the “Population Tubulin-Different-Phenotype (%)” value [6] of the same molecule?
A: The value was 32% and 26%.

Q: And the “Total Cell Count” value [6]?
A: Its value is 517 and 607.
